Reference: ChEMBL document CHEMBL3407395, “Synthesis, characterization, and optimization for in vivo delivery of a nonselective isopeptidase inhibitor as new antineoplastic agent” (J Med Chem, 2015)
The source made the active and inactive calls. The calls are words filed in the database; no cut-off is given here.

Legend:
A549 [1] = experiment: Induction of cell death in human A549 cells assessed as accumulation of p53 at 10 uM after 48 hrs by immunoblot assay; type: functional, cell-based
In short: (§1)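 A549 cells grown in normal or A375-conditioned medium, treated with 10 µM. Immunoblots probed poly-ubiquitin accumulation, p53 stabilization and Noxa induction.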

A549 [2] = experiment: Induction of cell death in human A549 cells assessed as accumulation of Noxa at 10 uM after 48 hrs by immunoblot assay; type: functional, cell-based; in short: as §1
U-87 MG [3] = experiment: Induction of necrosis in human U87MG cells at 0.6 to 10 uM after 24 hrs by trypan blue assay; type: functional, cell-based; settings: U-87MG ATCC
In short: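 U87MG cells treated 24 h at the indicated concentrations. Death scored as percent trypan blue-positive cells. Caspase activity measured in parallel with a rhodamine 110 bis-(N-Z-DEVD amide) fluorogenic substrate and read in relative fluorescence units.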

[4] = Cytotoxicity against human Hep3B cells after 48 hrs by resazurin assay; type: functional, cell-based, Hep 3B2
A549 [5] = experiment: Induction of cell death in human A549 cells assessed as accumulation of poly-ubiquitinated proteins at 2.5 to 10 uM after 24 hrs by immunoblot assay; type: functional, cell-based
In short: (§2)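 A549 cells dosed at three levels (2.5, 5, 10 µM or 1, 2.5, 5 µM depending on inhibitor); lysates made after 24 h. Immunoblots probed poly-ubiquitin, p53 and Noxa, quantified by densitometry; mean of two experiments.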

A549 [6] = experiment: Induction of cell death in human A549 cells assessed as stabilization of p53 at 2.5 to 10 uM after 24 hrs by immunoblot assay; type: functional, cell-based; in short: as §2
T98G = experiment: Induction of apoptosis in human T98G cells assessed as caspase activation at 0.6 to 10 uM after 24 hrs by rhodamine-based fluorescence assay; type: functional, cell-based
In short: (§3)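 U87MG or T98G cells exposed 24 h to the listed concentrations. Caspase activity was read as relative fluorescence units from the rhodamine 110 bis-(N-Z-L-aspartyl-L-glutamyl-L-valyl-aspartic acid amide) fluorogenic substrate.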

[7] = target: T1, Ubiquitin carboxyl-terminal hydrolase 2 (Homo sapiens) (UniProt O75604); experiment: Inhibition of USP2 catalytic domain (unknown origin) expressed in bacteria using Ub-AMC as substrate preincubated for 30 mins before substrate addition measured after 60 mins by fluorescence assay
T1 sequence (whole entry): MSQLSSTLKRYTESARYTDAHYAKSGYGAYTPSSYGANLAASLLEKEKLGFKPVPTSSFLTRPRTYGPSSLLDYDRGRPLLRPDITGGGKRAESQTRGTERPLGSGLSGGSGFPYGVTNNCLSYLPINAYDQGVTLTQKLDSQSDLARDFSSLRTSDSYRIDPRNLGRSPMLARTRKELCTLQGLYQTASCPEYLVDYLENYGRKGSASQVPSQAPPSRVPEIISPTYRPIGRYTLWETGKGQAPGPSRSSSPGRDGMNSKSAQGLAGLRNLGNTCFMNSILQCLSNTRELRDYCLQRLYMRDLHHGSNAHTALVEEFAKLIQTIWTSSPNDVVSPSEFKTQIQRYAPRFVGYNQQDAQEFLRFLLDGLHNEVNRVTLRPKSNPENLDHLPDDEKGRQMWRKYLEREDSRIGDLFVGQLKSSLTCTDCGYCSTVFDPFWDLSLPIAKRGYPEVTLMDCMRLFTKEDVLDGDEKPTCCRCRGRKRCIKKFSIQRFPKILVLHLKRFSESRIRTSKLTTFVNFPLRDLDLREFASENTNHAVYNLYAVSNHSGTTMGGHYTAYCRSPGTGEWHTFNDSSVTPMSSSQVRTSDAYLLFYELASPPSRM
In short: (§4)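 Purified isopeptidase activity was measured with ubiquitin-AMC as fluorogenic substrate; IC50 was derived from inhibition.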

U-87MG ATCC = experiment: Induction of cell death in human U87MG cells at 4.2 to 18.4 uM after 24 hrs by trypan blue assay in presence of zVAD-fmk; type: functional, cell-based
A-375 [8] = experiment: Induction of cell death in human A375 cells assessed as stabilization of p53 at 10 uM after 24 hrs by immunoblot assay; type: functional, cell-based
A549 [9] = experiment: Induction of cell death in human A549 cells at 2.5 to 10 uM after 48 hrs by trypan blue assay; type: functional, cell-based
In short: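 A549 or A375 cells treated 48 h with 2.5–10 µM. Cell death was scored by trypan blue exclusion as a function of concentration.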

A-375 [10] = experiment: Induction of cell death in human A375 cells assessed as Noxa induction at 10 uM after 24 hrs by immunoblot assay; type: functional, cell-based
A-375 [11] = experiment: Cytotoxicity against human A375 cells after 48 hrs by resazurin assay; type: functional, cell-based; settings: A-375, 48 h
[12] = Cytotoxicity against human MIAPaCa2 cells after 48 hrs by resazurin assay; type: functional, cell-based; settings: MIA PaCa-2, 48 h
A549 [13] = experiment: Cytotoxicity against human A549 cells after 48 hrs by resazurin assay; type: functional, cell-based; settings: A549, 48 h
U-87 MG [14] = experiment: Induction of apoptosis in human U87MG cells assessed as caspase activation at 0.6 to 10 uM after 24 hrs by rhodamine-based fluorescence assay; type: functional, cell-based; settings: U-87MG ATCC; in short: as §3
[15] = Cytotoxicity against human U87MG cells after 48 hrs by resazurin assay; type: functional, cell-based, U-87MG ATCC; settings: U-87 MG
In short: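 U87MG glioblastoma cells treated with compounds; viability read by resazurin 48 h after treatment. IC50 from triplicate experiments, reported as mean and s.d.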

[16] = target: T2, Ubl carboxyl-terminal hydrolase 18 (Homo sapiens, UniProt Q9UMW8); experiment: Inhibition of recombinant human USP18 (16 to 372 aa) expressed in Sf9 cells using ISG15-AMC as substrate preincubated for 30 mins before substrate addition measured after 60 mins by fluorescence assay
T2 sequence (Q9UMW8 whole entry): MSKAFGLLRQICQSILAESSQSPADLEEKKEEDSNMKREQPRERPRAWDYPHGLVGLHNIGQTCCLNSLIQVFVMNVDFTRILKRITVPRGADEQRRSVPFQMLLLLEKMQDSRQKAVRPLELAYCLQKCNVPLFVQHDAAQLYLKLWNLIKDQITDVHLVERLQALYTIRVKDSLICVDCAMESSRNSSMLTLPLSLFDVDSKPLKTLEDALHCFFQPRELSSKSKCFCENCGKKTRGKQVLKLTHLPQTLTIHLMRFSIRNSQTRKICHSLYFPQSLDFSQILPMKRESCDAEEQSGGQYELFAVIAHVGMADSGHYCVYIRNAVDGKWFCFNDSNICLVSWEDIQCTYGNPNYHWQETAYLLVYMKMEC

A549 [17] = experiment: Induction of cell death in human A549 cells assessed as accumulation of poly-ubiquitinated proteins at 10 uM after 48 hrs by immunoblot assay; type: functional, cell-based; in short: as §1
A549 [18] = experiment: Induction of cell death in human A549 cells assessed as accumulation of Noxa at 1 to 5 uM after 24 hrs by immunoblot assay; type: functional, cell-based; in short: as §2
[19] = target: Ubiquitin carboxyl-terminal hydrolase isozyme L1 (Homo sapiens) (UniProt P09936); experiment: Inhibition of GST-tagged recombinant full-length UCHL1 (unknown origin) expressed in bacteria using Ub-AMC as substrate preincubated for 30 mins before substrate addition measured after 60 mins by fluorescence assay; in short: as §4
Sequence of Ubiquitin carboxyl-terminal hydrolase isozyme L1 (Homo sapiens) (P09936 whole entry, looked up): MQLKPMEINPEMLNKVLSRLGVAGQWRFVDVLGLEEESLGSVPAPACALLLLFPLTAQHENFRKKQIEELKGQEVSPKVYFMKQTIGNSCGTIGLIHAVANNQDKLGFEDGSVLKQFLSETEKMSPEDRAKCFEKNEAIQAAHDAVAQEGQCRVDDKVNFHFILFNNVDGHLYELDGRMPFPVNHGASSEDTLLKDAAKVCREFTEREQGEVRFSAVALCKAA

A-375 [20] = experiment: Induction of cell death in human A375 cells assessed as accumulation of poly-ubiquitinated proteins at 10 uM after 24 hrs by immunoblot assay; type: functional, cell-based

O=C1/C(=C/c2ccc([N+](=O)[O-])cc2)CC(O)C/C1=C\c1ccc([N+](=O)[O-])cc1 (configuration not stated)
Activity (A549 [1]): Active | Activity (A549 [2]): Active | Activity (U-87 MG [3]): Active | IC50 [4]: 8.5 µM | Activity (A549 [5]): Active | Activity (A549 [6]): Active | Activity (T98G): Active | inhibition [7]: inactive | Activity (U-87MG ATCC): Active | Activity (A-375 [8]): Active | Activity (A549 [9]): Active | Activity (A-375 [10]): Active | IC50 (A-375 [11]): 6.1 µM | IC50 [12]: 35.2 µM | IC50 (A549 [13]): 16 µM | Activity (U-87 MG [14]): Active | IC50 [15]: 4.62 µM | IC50 [16]: 21.2 µM | Activity (A549 [17]): Active | Activity (A549 [18]): Active | inhibition [19]: inactive | Activity (A-375 [20]): Active
